# Results reported in ChEMBL document CHEMBL5303300, “EUbOPEN Chemogenomics Library - Multiplex” (2023).
# “And” between values parts separate entries of the source, which are not always exact repeats. Identical values can stand only once.
# System: Fibroblast
# Assay: Multiplex assay against human fibroblast
# Assay type: toxicity, cell-based
# Conditions: number of replicates 2
# How it was run: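 Cells stained live at seeding with Hoechst33342, BioTracker Green Microtubule Cytoskeleton Dye, MitoTracker Red and Annexin V Alexa Fluor 680 were imaged on a CQ1 microscope at 37°C and 5% CO2 after compound addition. Their classification by CellPathfinder machine-learning gating ran from Hoechst high-intensity objects versus normal cells, to healthy, pyknosed or fragmented nuclei among normal cells, to mitotic or apoptotic among pyknosed cells. Tubulin, mitochondrial-mass and membrane-permeability phenotypes are per cents of healthy-nucleus cells.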
# [1] = 12 h, 1 µM, compound concentration 1 uM
# [2] = 12 h, 10 µM, compound concentration 10 uM
# [3] = 24 h, 1 µM, compound concentration 1 uM
# [4] = 24 h, 10 µM, compound concentration 10 uM
# [5] = 48 h, 1 µM, compound concentration 1 uM
# [6] = 48 h, 10 µM, compound concentration 10 uM
smiles,measurement,setting,value
O=C1Nc2ccc(C(=O)c3ccco3)cc2C1=Cc1cc(Cl)c(O)c(Cl)c1 [GW406108X],Population Apoptotic (%),[1],28% and 31%
same,Population Fragmented Nuclei (%),[1],8% and 6%
same,Population Healthy Nuclei (%),[1],65% and 68%
same,Population Hoechst High Intensity Objects (%),[1],0%
same,Population Membrane Permeable-Phenotype (%),[1],6%
same,Population Mitochondria Different-Phenotype (%),[1],1%
same,Population Mitotic Cells (%),[1],71% and 68%
same,Population Normal (%),[1],99% and 100%
same,Population Pyknosed Nuclei (%),[1],25% and 24%
same,Population Tubulin-Different-Phenotype (%),[1],16% and 8%
same,Total Cell Count,[1],224 and 230
same,Population Apoptotic (%),[2],44% and 41%
same,Population Fragmented Nuclei (%),[2],8% and 11%
same,Population Healthy Nuclei (%),[2],69% and 67%
same,Population Hoechst High Intensity Objects (%),[2],0% and 2%
same,Population Membrane Permeable-Phenotype (%),[2],6% and 5%
same,Population Mitochondria Different-Phenotype (%),[2],0% and 2%
same,Population Mitotic Cells (%),[2],55% and 58%
same,Population Normal (%),[2],100% and 97%
same,Population Pyknosed Nuclei (%),[2],21% and 20%
same,Population Tubulin-Different-Phenotype (%),[2],18% and 14%
same,Total Cell Count,[2],178 and 206
same,Population Apoptotic (%),[3],46% and 45%
same,Population Fragmented Nuclei (%),[3],8% and 9%
same,Population Healthy Nuclei (%),[3],72%
same,Population Hoechst High Intensity Objects (%),[3],0%
same,Population Membrane Permeable-Phenotype (%),[3],5% and 4%
same,Population Mitochondria Different-Phenotype (%),[3],0% and 1%
same,Population Mitotic Cells (%),[3],53% and 55%
same,Population Normal (%),[3],100%
same,Population Pyknosed Nuclei (%),[3],18% and 17%
same,Population Tubulin-Different-Phenotype (%),[3],15% and 10%
same,Total Cell Count,[3],248 and 224
same,Population Apoptotic (%),[4],58% and 43%
same,Population Fragmented Nuclei (%),[4],7% and 17%
same,Population Healthy Nuclei (%),[4],71% and 54%
same,Population Hoechst High Intensity Objects (%),[4],0% and 1%
same,Population Membrane Permeable-Phenotype (%),[4],9% and 10%
same,Population Mitochondria Different-Phenotype (%),[4],1%
same,Population Mitotic Cells (%),[4],41% and 56%
same,Population Normal (%),[4],100% and 98%
same,Population Pyknosed Nuclei (%),[4],21% and 28%
same,Population Tubulin-Different-Phenotype (%),[4],27% and 23%
same,Total Cell Count,[4],169 and 205
same,Population Apoptotic (%),[5],70% and 55%
same,Population Fragmented Nuclei (%),[5],10% and 9%
same,Population Healthy Nuclei (%),[5],76% and 77%
same,Population Hoechst High Intensity Objects (%),[5],0%
same,Population Membrane Permeable-Phenotype (%),[5],9% and 3%
same,Population Mitochondria Different-Phenotype (%),[5],0%
same,Population Mitotic Cells (%),[5],29% and 44%
same,Population Normal (%),[5],100%
same,Population Pyknosed Nuclei (%),[5],12%
same,Population Tubulin-Different-Phenotype (%),[5],15% and 5%
same,Total Cell Count,[5],242 and 224
same,Population Apoptotic (%),[6],61% and 68%
same,Population Fragmented Nuclei (%),[6],11% and 16%
same,Population Healthy Nuclei (%),[6],66% and 56%
same,Population Hoechst High Intensity Objects (%),[6],0% and 1%
same,Population Membrane Permeable-Phenotype (%),[6],12% and 10%
same,Population Mitochondria Different-Phenotype (%),[6],0% and 1%
same,Population Mitotic Cells (%),[6],38% and 31%
same,Population Normal (%),[6],100% and 98%
same,Population Pyknosed Nuclei (%),[6],22% and 26%
same,Population Tubulin-Different-Phenotype (%),[6],36% and 31%
same,Total Cell Count,[6],163 and 205
CC(C)N1CCN(Cc2cnc(-c3cc(-c4cccc5[nH]ccc45)cc4[nH]ncc34)o2)CC1 [NEMIRALISIB],Population Apoptotic (%),[1],48% and 43%
same,Population Fragmented Nuclei (%),[1],10%
same,Population Healthy Nuclei (%),[1],72% and 64%
same,Population Hoechst High Intensity Objects (%),[1],0%
same,Population Membrane Permeable-Phenotype (%),[1],6% and 3%
same,Population Mitochondria Different-Phenotype (%),[1],2% and 0%
same,Population Mitotic Cells (%),[1],51% and 56%
same,Population Normal (%),[1],100% and 99%
same,Population Pyknosed Nuclei (%),[1],16% and 24%
same,Population Tubulin-Different-Phenotype (%),[1],19% and 9%
same,Total Cell Count,[1],206 and 286
same,Population Apoptotic (%),[2],32% and 38%
same,Population Fragmented Nuclei (%),[2],7% and 15%
same,Population Healthy Nuclei (%),[2],63% and 69%
same,Population Hoechst High Intensity Objects (%),[2],0% and 2%
same,Population Membrane Permeable-Phenotype (%),[2],7%
same,Population Mitochondria Different-Phenotype (%),[2],6% and 12%
same,Population Mitotic Cells (%),[2],67% and 61%
same,Population Normal (%),[2],100% and 97%
same,Population Pyknosed Nuclei (%),[2],28% and 15%
same,Population Tubulin-Different-Phenotype (%),[2],58% and 61%
same,Total Cell Count,[2],207 and 263
same,Population Apoptotic (%),[3],50% and 62%
same,Population Fragmented Nuclei (%),[3],8% and 10%
same,Population Healthy Nuclei (%),[3],70%
same,Population Hoechst High Intensity Objects (%),[3],0%
same,Population Membrane Permeable-Phenotype (%),[3],7%
same,Population Mitochondria Different-Phenotype (%),[3],2% and 1%
same,Population Mitotic Cells (%),[3],50% and 37%
same,Population Normal (%),[3],100%
same,Population Pyknosed Nuclei (%),[3],20% and 19%
same,Population Tubulin-Different-Phenotype (%),[3],25% and 11%
same,Total Cell Count,[3],201 and 273
same,Population Apoptotic (%),[4],52% and 71%
same,Population Fragmented Nuclei (%),[4],5% and 15%
same,Population Healthy Nuclei (%),[4],72% and 68%
same,Population Hoechst High Intensity Objects (%),[4],3% and 5%
same,Population Membrane Permeable-Phenotype (%),[4],7% and 3%
same,Population Mitochondria Different-Phenotype (%),[4],17% and 22%
same,Population Mitotic Cells (%),[4],47% and 28%
same,Population Normal (%),[4],96% and 95%
same,Population Pyknosed Nuclei (%),[4],22% and 15%
same,Population Tubulin-Different-Phenotype (%),[4],64% and 58%
same,Total Cell Count,[4],175 and 240
same,Population Apoptotic (%),[5],54% and 64%
same,Population Fragmented Nuclei (%),[5],11% and 12%
same,Population Healthy Nuclei (%),[5],73% and 67%
same,Population Hoechst High Intensity Objects (%),[5],0%
same,Population Membrane Permeable-Phenotype (%),[5],9% and 3%
same,Population Mitochondria Different-Phenotype (%),[5],3% and 0%
same,Population Mitotic Cells (%),[5],45% and 35%
same,Population Normal (%),[5],100%
same,Population Pyknosed Nuclei (%),[5],15% and 19%
same,Population Tubulin-Different-Phenotype (%),[5],15% and 7%
same,Total Cell Count,[5],214 and 290
same,Population Apoptotic (%),[6],84% and 61%
same,Population Fragmented Nuclei (%),[6],10% and 15%
same,Population Healthy Nuclei (%),[6],69% and 68%
same,Population Hoechst High Intensity Objects (%),[6],7% and 5%
same,Population Membrane Permeable-Phenotype (%),[6],6% and 4%
same,Population Mitochondria Different-Phenotype (%),[6],11% and 14%
same,Population Mitotic Cells (%),[6],15% and 38%
same,Population Normal (%),[6],92% and 94%
same,Population Pyknosed Nuclei (%),[6],19% and 16%
same,Population Tubulin-Different-Phenotype (%),[6],34% and 40%
same,Total Cell Count,[6],178 and 231
CCN1C(=O)N(c2c(F)c(OC)cc(OC)c2F)Cc2cnc3[nH]c(CN4CCOCC4)cc3c21 [PEMIGATINIB],Population Apoptotic (%),[1],60% and 45%
same,Population Fragmented Nuclei (%),[1],8%
same,Population Healthy Nuclei (%),[1],75% and 58%
same,Population Hoechst High Intensity Objects (%),[1],0%
same,Population Membrane Permeable-Phenotype (%),[1],3% and 8%
same,Population Mitochondria Different-Phenotype (%),[1],1%
same,Population Mitotic Cells (%),[1],40% and 54%
same,Population Normal (%),[1],99% and 100%
same,Population Pyknosed Nuclei (%),[1],15% and 33%
same,Population Tubulin-Different-Phenotype (%),[1],13% and 14%
same,Total Cell Count,[1],220 and 246
same,Population Apoptotic (%),[2],57% and 38%
same,Population Fragmented Nuclei (%),[2],12% and 20%
same,Population Healthy Nuclei (%),[2],53% and 51%
same,Population Hoechst High Intensity Objects (%),[2],0%
same,Population Membrane Permeable-Phenotype (%),[2],8% and 12%
same,Population Mitochondria Different-Phenotype (%),[2],1% and 4%
same,Population Mitotic Cells (%),[2],42% and 61%
same,Population Normal (%),[2],100%
same,Population Pyknosed Nuclei (%),[2],33% and 28%
same,Population Tubulin-Different-Phenotype (%),[2],37% and 26%
same,Total Cell Count,[2],134 and 190
same,Population Apoptotic (%),[3],72% and 67%
same,Population Fragmented Nuclei (%),[3],8% and 7%
same,Population Healthy Nuclei (%),[3],76% and 61%
same,Population Hoechst High Intensity Objects (%),[3],0%
same,Population Membrane Permeable-Phenotype (%),[3],5% and 7%
same,Population Mitochondria Different-Phenotype (%),[3],1% and 0%
same,Population Mitotic Cells (%),[3],27% and 32%
same,Population Normal (%),[3],99% and 100%
same,Population Pyknosed Nuclei (%),[3],15% and 30%
same,Population Tubulin-Different-Phenotype (%),[3],7% and 14%
same,Total Cell Count,[3],237 and 226
same,Population Apoptotic (%),[4],69% and 46%
same,Population Fragmented Nuclei (%),[4],16% and 20%
same,Population Healthy Nuclei (%),[4],57% and 50%
same,Population Hoechst High Intensity Objects (%),[4],0%
same,Population Membrane Permeable-Phenotype (%),[4],3% and 5%
same,Population Mitochondria Different-Phenotype (%),[4],3%
same,Population Mitotic Cells (%),[4],30% and 53%
same,Population Normal (%),[4],100%
same,Population Pyknosed Nuclei (%),[4],26% and 28%
same,Population Tubulin-Different-Phenotype (%),[4],29% and 11%
same,Total Cell Count,[4],136 and 182
same,Population Apoptotic (%),[5],75% and 71%
same,Population Fragmented Nuclei (%),[5],10%
same,Population Healthy Nuclei (%),[5],76% and 60%
same,Population Hoechst High Intensity Objects (%),[5],0%
same,Population Membrane Permeable-Phenotype (%),[5],5% and 3%
same,Population Mitochondria Different-Phenotype (%),[5],0%
same,Population Mitotic Cells (%),[5],24% and 28%
same,Population Normal (%),[5],99%
same,Population Pyknosed Nuclei (%),[5],13% and 28%
same,Population Tubulin-Different-Phenotype (%),[5],5% and 8%
same,Total Cell Count,[5],240 and 232
same,Population Apoptotic (%),[6],81% and 83%
same,Population Fragmented Nuclei (%),[6],17% and 25%
same,Population Healthy Nuclei (%),[6],57% and 51%
same,Population Hoechst High Intensity Objects (%),[6],0%
same,Population Membrane Permeable-Phenotype (%),[6],5% and 8%
same,Population Mitochondria Different-Phenotype (%),[6],1%
same,Population Mitotic Cells (%),[6],18% and 16%
same,Population Normal (%),[6],100%
same,Population Pyknosed Nuclei (%),[6],25% and 22%
same,Population Tubulin-Different-Phenotype (%),[6],25% and 18%
same,Total Cell Count,[6],128 and 166
